Measured values as given in PMC3048909 (Journal of medicinal chemistry, 2011).
Like-named read-outs stand apart in the source and are kept apart here.

How the values were obtained:
human DAT [1] = target: T1, human DAT (Homo sapiens, UniProt Q01959); assay: [3H]DA uptake inhibition, HEK-293 cells expressing human DAT; assay type: cell-based; conditions: for Increase in potency for inhibition of DA uptake: relative to (S,S)-5a
human NET = human NET (Homo sapiens, UniProt P23975); assay: [3H]NE uptake inhibition, HEK-293 cells expressing human NET; assay type: cell-based
human SERT = human SERT (Homo sapiens, UniProt P31645); assay: [3H]5HT uptake inhibition, HEK-293 cells expressing human SERT; assay type: cell-based; conditions: relative to (S,S)-5a
α3β4*-nAChR = α3β4*-nAChR (Homo sapiens, UniProt P30926+P32297); assay: 86Rb+ efflux assay of nAChR function; assay type: cell-based
α4β2-nAChR = α4β2-nAChR (Homo sapiens, UniProt P17787+P43681); assay: 86Rb+ efflux assay of nAChR function; assay type: cell-based
α4β4-nAChR = α4β4-nAChR (Homo sapiens, UniProt P30926+P43681); assay: 86Rb+ efflux assay of nAChR function; assay type: cell-based
[2] = target: α1*-nAChR (muscle-type α1β1γδ-nAChR) (Homo sapiens, UniProt P02708+P07510+P11230+Q07001); assay: 86Rb+ efflux assay of nAChR function; assay type: cell-based
[3] = test system: nicotine-induced antinociception (tail-flick); assay: Blockade of nicotine-induced antinociception, tail-flick test; assay type: in vivo, mice; conditions: for ED50: Mus musculus, read-out: AD50 Tail-flick; for AD50 Tail-flick: mice, antagonism of acute nicotine, parentheses: confidence limits; for More potent in the tail-flick test: relative to (S,S)-4a
Method in brief: (§1)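 Male ICR mice (20–25 g) were given the test compound to block the acute effects of nicotine. Dose-response curves used at least four doses of test compound, with at least eight mice per dose group. Results are AD50 (mg/kg) with confidence limits, or % effect at the highest dose tested.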

[4] = test system: nicotine-induced antinociception (hot-plate); assay: Blockade of nicotine-induced antinociception, hot-plate test; assay type: in vivo, mice; conditions: for ED50: Mus musculus, read-out: AD50 Hot-plate
Method in brief: as §1

[5] = test system: nicotine-induced locomotor depression; assay: Blockade of nicotine-induced locomotor depression; assay type: in vivo, mice; conditions: for ED50: Mus musculus, read-out: AD50 Locomotion; for AD50 Locomotion: mice, antagonism of acute nicotine, parentheses: confidence limits
Method in brief: as §1

[6] = test system: nicotine-induced hypothermia; assay: Blockade of nicotine-induced hypothermia; assay type: in vivo, mice; conditions: for ED50: Mus musculus, read-out: AD50 Hypothermia
Method in brief: as §1

nicotine-induced CPP [7] = assay: Blockade of nicotine-induced conditioned place preference; assay type: in vivo, mice; conditions: for AD50 CPP: mice, blockade of nicotine-induced CPP
[8] = test system: nicotine-induced antinociception (tail-flick); conditions: mice, antagonism of acute nicotine; parentheses: confidence limits; cited from earlier work
[9] = test system: nicotine-induced antinociception (hot-plate); conditions: mice, antagonism of acute nicotine; parentheses: confidence limits; cited from earlier work
[10] = test system: nicotine-induced locomotor depression; conditions: mice, antagonism of acute nicotine; parentheses: confidence limits; cited from earlier work
[11] = test system: nicotine-induced hypothermia; conditions: mice, antagonism of acute nicotine; parentheses: confidence limits; cited from earlier work
human DAT [12] = target: T1, human DAT; conditions: HEK-293 cells, mean ± standard error; cited from earlier work
nicotine-induced CPP [13] = conditions: mice, blockade of nicotine-induced CPP; cited from earlier work
[14] = mice, antagonism of acute nicotine, parentheses: confidence limits

Sequence of α3β4*-nAChR (P32297 32-505): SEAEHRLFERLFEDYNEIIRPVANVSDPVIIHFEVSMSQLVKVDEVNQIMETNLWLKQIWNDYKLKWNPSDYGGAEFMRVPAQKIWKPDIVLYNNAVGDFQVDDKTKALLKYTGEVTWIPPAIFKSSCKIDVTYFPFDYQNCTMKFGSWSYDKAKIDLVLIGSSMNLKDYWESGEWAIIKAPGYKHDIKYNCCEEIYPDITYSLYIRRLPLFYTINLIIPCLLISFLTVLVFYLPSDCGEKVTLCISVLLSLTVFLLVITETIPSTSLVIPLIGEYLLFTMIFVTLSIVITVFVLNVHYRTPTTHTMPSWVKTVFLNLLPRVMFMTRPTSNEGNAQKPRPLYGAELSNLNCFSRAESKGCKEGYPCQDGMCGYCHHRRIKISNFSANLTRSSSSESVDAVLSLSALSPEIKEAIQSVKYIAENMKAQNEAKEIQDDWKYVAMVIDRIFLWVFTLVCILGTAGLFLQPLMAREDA
Sequence of α3β4*-nAChR (P30926 22-498): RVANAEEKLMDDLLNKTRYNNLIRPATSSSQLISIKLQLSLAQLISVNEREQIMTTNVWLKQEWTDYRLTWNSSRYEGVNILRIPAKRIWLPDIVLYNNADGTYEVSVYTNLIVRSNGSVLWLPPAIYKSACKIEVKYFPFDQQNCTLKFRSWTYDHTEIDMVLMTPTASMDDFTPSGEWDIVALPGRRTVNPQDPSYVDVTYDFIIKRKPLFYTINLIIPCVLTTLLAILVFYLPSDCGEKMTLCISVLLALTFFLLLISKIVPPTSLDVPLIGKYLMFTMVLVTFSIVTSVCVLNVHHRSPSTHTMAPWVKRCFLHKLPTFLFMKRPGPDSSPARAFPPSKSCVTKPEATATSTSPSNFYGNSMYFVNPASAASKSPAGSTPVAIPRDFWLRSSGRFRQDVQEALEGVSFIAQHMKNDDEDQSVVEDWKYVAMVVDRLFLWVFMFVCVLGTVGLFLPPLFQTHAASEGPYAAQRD
Sequence of α4β2-nAChR (P43681 29-627 limits assumed): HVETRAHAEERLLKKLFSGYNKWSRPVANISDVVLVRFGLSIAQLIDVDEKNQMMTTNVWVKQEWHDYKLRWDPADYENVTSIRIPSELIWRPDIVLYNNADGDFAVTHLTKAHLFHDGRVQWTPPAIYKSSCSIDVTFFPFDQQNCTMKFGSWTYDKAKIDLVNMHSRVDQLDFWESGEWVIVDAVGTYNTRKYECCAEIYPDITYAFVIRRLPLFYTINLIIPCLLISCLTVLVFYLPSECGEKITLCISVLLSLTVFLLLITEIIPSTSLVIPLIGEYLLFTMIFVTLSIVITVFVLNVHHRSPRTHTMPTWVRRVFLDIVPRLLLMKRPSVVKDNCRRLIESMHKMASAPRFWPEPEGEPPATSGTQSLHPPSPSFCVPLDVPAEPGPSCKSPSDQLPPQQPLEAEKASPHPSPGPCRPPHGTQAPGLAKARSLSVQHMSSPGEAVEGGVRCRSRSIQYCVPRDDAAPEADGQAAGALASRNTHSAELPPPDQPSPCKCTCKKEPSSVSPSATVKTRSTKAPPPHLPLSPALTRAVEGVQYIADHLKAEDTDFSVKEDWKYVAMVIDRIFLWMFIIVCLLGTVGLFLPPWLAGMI
Sequence of α4β2-nAChR (P17787 26-502): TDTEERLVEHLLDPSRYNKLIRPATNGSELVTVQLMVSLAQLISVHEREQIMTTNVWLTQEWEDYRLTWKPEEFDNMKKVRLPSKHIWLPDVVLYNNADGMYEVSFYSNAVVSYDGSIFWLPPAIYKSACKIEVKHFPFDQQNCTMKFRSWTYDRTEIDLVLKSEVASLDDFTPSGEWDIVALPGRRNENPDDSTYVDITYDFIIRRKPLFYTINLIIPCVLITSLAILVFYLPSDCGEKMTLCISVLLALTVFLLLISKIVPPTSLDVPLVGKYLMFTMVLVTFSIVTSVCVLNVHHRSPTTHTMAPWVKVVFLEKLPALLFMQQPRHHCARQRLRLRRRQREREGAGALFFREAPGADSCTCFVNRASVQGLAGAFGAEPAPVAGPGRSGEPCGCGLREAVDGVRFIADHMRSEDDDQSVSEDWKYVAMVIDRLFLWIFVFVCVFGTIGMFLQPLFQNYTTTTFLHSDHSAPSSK
Sequence of α4β4-nAChR (P43681 29-627 limits assumed): as the sequence (P43681 29-627 limits assumed) above
Sequence of α4β4-nAChR (P30926 22-498): as the sequence (P30926 22-498) above
Sequence of α1*-nAChR (muscle-type α1β1γδ-nAChR) (P02708 21-457): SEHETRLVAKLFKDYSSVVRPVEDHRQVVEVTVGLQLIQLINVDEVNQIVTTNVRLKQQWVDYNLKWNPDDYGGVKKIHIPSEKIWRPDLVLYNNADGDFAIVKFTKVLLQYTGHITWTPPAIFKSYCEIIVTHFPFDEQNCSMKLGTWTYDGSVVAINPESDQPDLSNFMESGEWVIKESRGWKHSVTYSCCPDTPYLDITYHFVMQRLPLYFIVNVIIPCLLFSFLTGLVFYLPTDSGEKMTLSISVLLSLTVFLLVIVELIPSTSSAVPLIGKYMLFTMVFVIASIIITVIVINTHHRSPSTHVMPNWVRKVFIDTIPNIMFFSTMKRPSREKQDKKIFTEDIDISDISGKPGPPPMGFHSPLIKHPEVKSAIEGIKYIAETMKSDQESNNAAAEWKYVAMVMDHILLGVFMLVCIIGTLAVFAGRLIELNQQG
Sequence of α1*-nAChR (muscle-type α1β1γδ-nAChR) (P11230 24-501): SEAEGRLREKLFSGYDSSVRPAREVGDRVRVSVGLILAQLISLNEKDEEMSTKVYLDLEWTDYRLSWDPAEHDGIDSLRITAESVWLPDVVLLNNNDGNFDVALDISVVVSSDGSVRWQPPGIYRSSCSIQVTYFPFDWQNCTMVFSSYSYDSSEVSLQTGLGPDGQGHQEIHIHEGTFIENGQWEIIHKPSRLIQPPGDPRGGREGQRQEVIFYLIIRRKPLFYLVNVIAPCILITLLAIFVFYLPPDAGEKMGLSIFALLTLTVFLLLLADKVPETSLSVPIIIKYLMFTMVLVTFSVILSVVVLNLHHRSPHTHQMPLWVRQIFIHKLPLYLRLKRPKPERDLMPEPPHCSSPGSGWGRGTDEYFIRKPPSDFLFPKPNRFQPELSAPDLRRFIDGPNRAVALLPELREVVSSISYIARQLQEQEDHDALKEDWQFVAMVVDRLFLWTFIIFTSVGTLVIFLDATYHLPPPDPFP
Sequence of α1*-nAChR (muscle-type α1β1γδ-nAChR) (P07510 23-517): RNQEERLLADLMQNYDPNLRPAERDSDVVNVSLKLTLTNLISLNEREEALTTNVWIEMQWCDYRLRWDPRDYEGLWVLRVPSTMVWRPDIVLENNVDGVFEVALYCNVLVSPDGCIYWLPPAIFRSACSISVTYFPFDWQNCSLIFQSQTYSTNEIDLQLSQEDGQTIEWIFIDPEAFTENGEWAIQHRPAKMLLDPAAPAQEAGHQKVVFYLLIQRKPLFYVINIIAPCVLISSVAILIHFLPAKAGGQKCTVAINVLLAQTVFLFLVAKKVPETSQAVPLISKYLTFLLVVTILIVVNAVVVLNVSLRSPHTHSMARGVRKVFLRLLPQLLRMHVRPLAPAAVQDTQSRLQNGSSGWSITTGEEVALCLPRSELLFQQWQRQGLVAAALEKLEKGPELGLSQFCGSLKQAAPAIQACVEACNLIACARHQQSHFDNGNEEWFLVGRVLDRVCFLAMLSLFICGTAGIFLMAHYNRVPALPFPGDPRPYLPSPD
Sequence of α1*-nAChR (muscle-type α1β1γδ-nAChR) (Q07001 22-517): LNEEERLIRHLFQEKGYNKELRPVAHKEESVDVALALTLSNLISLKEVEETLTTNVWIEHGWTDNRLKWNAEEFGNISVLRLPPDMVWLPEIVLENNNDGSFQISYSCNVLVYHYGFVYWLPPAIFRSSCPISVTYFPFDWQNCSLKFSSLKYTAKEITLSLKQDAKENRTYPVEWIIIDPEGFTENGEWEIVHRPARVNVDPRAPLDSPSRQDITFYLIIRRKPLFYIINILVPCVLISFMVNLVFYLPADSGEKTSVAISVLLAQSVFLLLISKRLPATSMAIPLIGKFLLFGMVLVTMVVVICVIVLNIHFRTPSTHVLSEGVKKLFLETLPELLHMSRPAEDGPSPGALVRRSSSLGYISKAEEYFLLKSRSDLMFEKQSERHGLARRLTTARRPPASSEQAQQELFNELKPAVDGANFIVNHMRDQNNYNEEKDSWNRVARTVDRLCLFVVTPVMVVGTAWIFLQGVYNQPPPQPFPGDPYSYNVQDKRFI
Sequence of human NET (P23975 whole entry): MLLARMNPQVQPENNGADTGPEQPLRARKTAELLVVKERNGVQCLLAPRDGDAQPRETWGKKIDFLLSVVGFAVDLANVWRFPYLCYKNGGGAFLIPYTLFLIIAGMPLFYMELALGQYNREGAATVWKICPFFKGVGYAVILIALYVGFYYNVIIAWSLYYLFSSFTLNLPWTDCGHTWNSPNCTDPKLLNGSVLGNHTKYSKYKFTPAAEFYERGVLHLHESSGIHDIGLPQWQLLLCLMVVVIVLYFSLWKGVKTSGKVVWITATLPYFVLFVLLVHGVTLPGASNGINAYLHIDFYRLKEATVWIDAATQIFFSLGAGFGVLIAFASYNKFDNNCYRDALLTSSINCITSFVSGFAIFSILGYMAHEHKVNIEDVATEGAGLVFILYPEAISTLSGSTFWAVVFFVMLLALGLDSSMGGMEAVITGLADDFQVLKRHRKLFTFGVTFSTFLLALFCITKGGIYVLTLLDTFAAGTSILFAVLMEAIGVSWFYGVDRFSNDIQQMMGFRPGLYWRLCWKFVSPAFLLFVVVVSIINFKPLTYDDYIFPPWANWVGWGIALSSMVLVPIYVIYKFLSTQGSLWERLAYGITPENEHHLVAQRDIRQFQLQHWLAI

## C[C@@H]1NC(C)(C)CO[C@H]1c1cccc(F)c1 [(S,S)-5b, (S,S)-2-(3’-Fluorophenyl)-3,5,5-trimethylmorpholine]
Human DAT [1]
  IC50: 0.061 ± 0.02 µM
  Increase in potency for inhibition of DA uptake: 3.7 fold
Human DAT [1]; compared to (S,S)-4a
  More potent as DA uptake inhibitor: 10 fold
Human NET
  IC50: 0.032 ± 0.003 µM
Human NET; compared to (S,S)-4a
  More potent as NE uptake inhibitor: 5.6 fold
Human NET; relative to (S,S)-5a
  Increase in potency for inhibition of NE uptake: 3.2 fold
Human SERT
  Decrease in potency for inhibition of 5HT uptake: 12 fold
α3β4*-nAChR
  IC50: 5.6 µM
α4β2-nAChR
  IC50: 23 µM
α4β4-nAChR
  IC50: 55 µM
[2]
  IC50: 34 µM
[3]
  ED50: 0.02 mg/kg
[4]
  ED50: > 20 mg/kg
[5]
  ED50: 4.7 mg/kg
[6]
  ED50: > 20 mg/kg

## CCCN1[C@@H](C)[C@H](c2cccc(Cl)c2)OCC1(C)C [(S,S)-5f, (S,S)-2-(3'-Chlorophenyl)-3,5,5-trimethyl-4-propylmorpholine]
Human DAT [1]
  IC50: 0.061 ± 0.02 µM
Human NET
  IC50: 0.013 ± 0.0036 µM
α3β4*-nAChR
  IC50: 0.98 µM
α4β2-nAChR
  IC50: 12 µM
α4β4-nAChR
  IC50: 5.8 µM
[2]
  IC50: 5.5 µM
[3]
  ED50: 0.056 mg/kg
[4]
  ED50: > 20 mg/kg
[5]
  ED50: > 20 mg/kg
[6]
  ED50: > 20 mg/kg
nicotine-induced CPP [7]
  AD50 CPP: 0.03 mg/kg

## C[C@H]1[C@H](c2cccc(Cl)c2)OCC(C)(C)N1C [(S,S)-5d, (S,S)-2-(3'-Chlorophenyl)-3,4,5,5-tetramethylmorpholine]
Human DAT [1]
  IC50: 0.23 ± 0.06 µM
Human NET
  IC50: 0.17 ± 0.02 µM
α3β4*-nAChR
  IC50: 2.8 µM
α4β2-nAChR
  IC50: 16 µM
α4β4-nAChR
  IC50: 23 µM
[2]
  IC50: 21 µM
[3]
  ED50: 0.13 mg/kg
[4]
  ED50: > 20 mg/kg
[5]
  ED50: 3.8 mg/kg
[6]
  ED50: > 20 mg/kg

## C[C@H]1NC(C)(C)CO[C@]1(O)c1cccc(Cl)c1 [(R,R)-4a, (R,R)-2-(3'-chlorophenyl)-3,5,5-trimethylmorpholine-2-ol]
[8]
  AD50 Tail-flick: 2.5 (1.2–3.6) mg/kg
[9]
  AD50 Hot-plate: 10.3 (5.7–17.1) mg/kg
[10]
  AD50 Locomotion: IA (IA = AD50 > 20 mg/kg)
[11]
  AD50 Hypothermia: IA (IA = AD50 > 20 mg/kg)
Human DAT [12]
  Monoamine Uptake Inhibition IC50 [3H]DA: inactive

## C[C@H]1NC(C)(C)CO[C@@H]1c1cccc(Cl)c1 [(R,R)-5a, (R,R)-2-(3'-Chlorophenyl)-3,5,5-trimethylmorpholine]
[2]
  IC50: 9.4 µM
[3]
  ED50: 1.26 mg/kg
[4]
  ED50: 3.9 mg/kg
[5]
  ED50: > 20 mg/kg
[6]
  ED50: > 20 mg/kg

## C[C@@H]1NC(C)(C)CO[C@H]1c1cccc(Cl)c1 [(S,S)-5a, (S,S)-2-(3'-Chlorophenyl)-3,5,5-trimethylmorpholine]
[3]
  ED50: 0.036 mg/kg
  AD50 Tail-flick: 0.036 (0.012–0.1) mg/kg
  More potent in the tail-flick test: 5.5 times
[4]
  ED50: > 20 mg/kg
[4]; [14]
  AD50 Hot-plate: inactive
[5]
  ED50: > 20 mg/kg
[6]
  ED50: > 20 mg/kg
[6]; [14]
  AD50 Hypothermia: inactive

## CC(NC(C)(C)C)C(=O)c1cccc(Cl)c1 (stereo not drawn) [compound 2, bupropion]
[9]
  AD50 Hot-plate: 15 (6–19) mg/kg
[10]
  AD50 Locomotion: 4.9 (0.9–46) mg/kg
[11]
  AD50 Hypothermia: 9.2 (4–23) mg/kg
nicotine-induced CPP [13]
  AD50 CPP: 0.35 mg/kg

## CCC[C@@H]1NC(C)(C)CO[C@H]1c1cccc(Cl)c1 [(S,S)-5h, (S,S)-2-(3'-Chlorophenyl)-5,5-dimethyl-3-propylmorpholine]
Human DAT [1]
  IC50: 0.006 ± 0.001 µM
Human NET
  IC50: 0.009 ± 0.002 µM
α3β4*-nAChR
  IC50: 3.1 µM
α4β2-nAChR
  IC50: 9.5 µM
α4β4-nAChR
  IC50: 8 µM
[2]
  IC50: 5 µM
[3]
  ED50: 0.017 mg/kg
  AD50 Tail-flick: 0.017 (0.002–0.15) mg/kg
[4]
  ED50: > 20 mg/kg
[5]
  ED50: 0.49 mg/kg
  AD50 Locomotion: 0.49(0.3–6.6) mg/kg
[6]
  ED50: > 20 mg/kg

## CC[C@@H]1NC(C)(C)CO[C@H]1c1cccc(Cl)c1 [(S,S)-5g, (S,S)-2-(3'-Chlorophenyl)-3-ethyl-5,5-dimethylmorpholine]
Human DAT [1]
  IC50: 0.023 ± 0.005 µM
Human NET
  IC50: 0.019 ± 0.003 µM
α3β4*-nAChR
  IC50: 5.6 µM
α4β2-nAChR
  IC50: 14 µM
α4β4-nAChR
  IC50: 15 µM
[2]
  IC50: 13 µM
[3]
  ED50: 0.018 mg/kg
  AD50 Tail-flick: 0.018 (0.009–0.03) mg/kg
[4]
  ED50: 9.6 mg/kg
[5]
  ED50: 2.7 mg/kg
[6]
  ED50: 2.5 mg/kg

## C[C@@H]1NC(C)(C)CO[C@H]1c1cccc(Br)c1 [(S,S)-5c, (S,S)-2-(3'-Bromophenyl)-3,5,5-trimethylmorpholine]
Human DAT [1]
  IC50: 0.044 ± 0.003 µM
  Increase in potency for inhibition of DA uptake: 5 fold
Human NET
  IC50: 0.15 ± 0.02 µM
α3β4*-nAChR
  IC50: 1.4 µM
α3β4*-nAChR; relative to (S,S)-5a
  More potent at α3β4*-nAChR: ~ 2 fold
α4β2-nAChR
  IC50: 12 µM
α4β4-nAChR
  IC50: 11 µM
[2]
  IC50: 7.3 µM
[3]
  ED50: 0.006 mg/kg
  More potent in the tail-flick test: ~ 33 times
[4]
  ED50: > 20 mg/kg
[5]
  AD50 Locomotion: 2.1 (0.9–4.8) mg/kg
[6]
  ED50: > 20 mg/kg

## C[C@@H]1NC(C)(C)CO[C@@]1(O)c1cccc(Cl)c1 [(S,S)-4a, (S,S)-2-(3'-chlorophenyl)-3,5,5-trimethylmorpholine-2-ol]
α4β2-nAChR; relative to (R,R)-4a
  Potency as functional antagonist of α4β2-nAChR, higher than: ~ 10 fold
[8]
  AD50 Tail-flick: 0.2 (0.06–0.7) mg/kg
[9]
  AD50 Hot-plate: 1.0 (0.2–2.2) mg/kg
[10]
  AD50 Locomotion: 0.9 (0.2–5.7) mg/kg
nicotine-induced CPP [13]
  AD50 CPP: 0.1 mg/kg

## CCN1[C@@H](C)[C@H](c2cccc(Cl)c2)OCC1(C)C [(S,S)-5e, (S,S)-2-(3'-Chlorophenyl)-4-ethyl-3,5,5-trimethylmorpholine]
Human DAT [1]
  IC50: 0.044 ± 0.009 µM
Human NET
  IC50: 0.024 ± 0.008 µM
α3β4*-nAChR
  IC50: 0.79 µM
α4β2-nAChR
  IC50: 7.2 µM
α4β4-nAChR
  IC50: 6.4 µM
[2]
  IC50: 14 µM
[3]
  ED50: 0.029 mg/kg
[4]
  ED50: > 20 mg/kg
[5]
  ED50: > 20 mg/kg
[6]
  ED50: > 20 mg/kg
nicotine-induced CPP [7]
  AD50 CPP: 0.025 mg/kg
nicotine-induced CPP [7]; relative to (S,S)-4a
  More potent in blocking nicotine-induced CPP: 4 fold
